This note sets out measurements from ChEMBL document CHEMBL2086379, “Novel pyrimidopyrimidine derivatives for inhibition of cellular proliferation and motility induced by h-prune in breast cancer” (Eur J Med Chem, 2012).

For experiment [1], the species on record is Homo sapiens. Nature of the experiment: Inhibition of cell motility in human MDA-MB-231T cells expressing human-prune at 8 uM by 2D cell migration assay. The class given is functional, cell-based.
Experiment [2] concerns the target T1, Exopolyphosphatase PRUNE1 (Homo sapiens, UniProt Q86TP1).
T1 sequence (Q86TP1 whole entry): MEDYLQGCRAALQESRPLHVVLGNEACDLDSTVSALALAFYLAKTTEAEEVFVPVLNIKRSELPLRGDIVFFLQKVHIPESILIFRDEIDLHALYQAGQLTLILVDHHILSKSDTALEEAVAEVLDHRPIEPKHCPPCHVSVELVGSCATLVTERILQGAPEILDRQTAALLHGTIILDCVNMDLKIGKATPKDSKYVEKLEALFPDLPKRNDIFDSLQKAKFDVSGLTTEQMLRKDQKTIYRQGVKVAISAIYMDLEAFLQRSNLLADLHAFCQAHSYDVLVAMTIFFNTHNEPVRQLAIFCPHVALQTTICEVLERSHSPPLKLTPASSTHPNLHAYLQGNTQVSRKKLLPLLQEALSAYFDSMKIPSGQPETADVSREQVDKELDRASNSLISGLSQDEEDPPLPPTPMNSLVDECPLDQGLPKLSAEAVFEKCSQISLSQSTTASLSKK
Nature of the experiment: Inhibition of human prune assessed as reduction of cAMP-phosphodiesterase activity.

The species entered for experiment [3] is Homo sapiens. Nature of the experiment: Inhibition of cell proliferation of human MDA-MB-231T cells expressing human-prune assessed as cell index levels at 50 uM measured 5 hrs post dose by xCelligence system based real time cell analysis method. Format: functional. The gist of the method:
(§1)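 Compound or DMSO added once when cell index reached 1.0–1.2 (50–60% confluence). CI read every 5 min for up to 54–56 h at 37 °C, 5% CO2, normalised to time of addition. Compounds at 50 µM (dose-response runs also 100 µM). Two independent experiments; Student's t test.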

Experiment [4] in a line: Inhibition of cell proliferation of human MDA-MB-231T cells expressing human-prune assessed as cell index levels at 50 uM measured 24 hrs post dose by xCelligence system based real time cell analysis method (reference value: 1.777 cell index). The class given is functional. The gist of the method: as §1
The species named for experiment [5] is Homo sapiens. Briefly: Inhibition of cell proliferation of human MDA-MB-231T cells expressing human-prune assessed as cell index levels at 50 uM measured 9 to 54 hrs post dose by xCelligence system based real time cell analysis method. The class given is functional. The gist of the method: as §1
The target in experiment [6] is T1, Exopolyphosphatase PRUNE1. Briefly: Inhibition of purified human prune assessed as reduction of cAMP-phosphodiesterase activity by SPA.
The target in experiment [7] is T2, Exopolyphosphatase PRUNE1 (Homo sapiens) (UniProt Q86TP1).
T2 sequence (whole entry): T1 sequence (Q86TP1 whole entry)
Briefly: Inhibition of human prune expressed in human MDA-435-c100 cells at 1 uM assessed as reduction of cAMP-phosphodiesterase activity using whole cell protein extracts by SPA. The class given is cell-based.

The source made the active and inactive calls. The rule behind the calls is not given here.

A word on the IC50: it is the midpoint of a concentration-inhibition curve. Regarding `OCCN(CCO)c1nc(N2CCCCC2)c2nc(N(CCO)CCO)nc(N3CCCCC3)c2n1` [DIPYRIDAMOLE], the inhibition entry in the experiment filed under Homo sapiens [1] and in the experiment listed under Homo sapiens [5] was “Active” throughout. Besides, in experiment [2], the IC50 was found to be 780 nM. The inhibition result in the experiment listed under Homo sapiens [3] is “inactive”. The Activity in experiment [4] was determined as 1.472.

For the compound `COc1ccc(CNc2nc(N(CCO)CCO)nc3c(NCc4ccc(OC)cc4)nc(N(CCO)CCO)nc23)cc1`, the inhibition result (in the experiment listed under Homo sapiens [1]; in experiment [7]) was “Active” in each case. In experiment [6], the IC50 is 210 nM. Also, in the experiment listed under Homo sapiens [3], the inhibition result was “inactive”. For the same compound, the Activity in experiment [4] is recorded as 1.185.
